A value given as a limit tells only on which side of the number the result lay.

Holding throughout (assay type): cell-based
One test relates to CCRF-CEM leukemia cells. Nature of the test: Resazurin reduction assay. The note with it: Homo sapiens, 72 h. The method in brief:
(§1)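 Resazurin reduction read after 72 h at 37 °C in humidified 5% CO2; fluorescence at 544 nm excitation and 590 nm emission. Test samples were dissolved in DMSO (final ≤0.1%). IC50 is the concentration that gives 50% inhibition of proliferation, derived by linear regression. Degree of resistance is IC50 in the resistant line divided by IC50 in its parental line. Selectivity index is IC50 in AML12 divided by IC50 in HepG2.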

Another test deals with U87MG glioblastoma cells. The test is described as follows: Resazurin reduction assay. Conditions: Homo sapiens, U-87 MG, 72 h. The procedure, abridged:
as §1
A general note: The colour change of resazurin is a common sign of viable cells or microbes.

The subject of test [1] is HepG2 hepatocarcinoma cells. Nature of the test: Resazurin reduction assay. Conditions: Homo sapiens, HepG2, 72 h. The procedure, abridged:
as §1

For the next test, the system named is normal AML12 hepatocytes. Nature of the test: Resazurin reduction assay. Conditions: for IC50: Mus musculus, AML12, 72 h; for Selectivity index: ratio IC50 AML12 hepatocytes / IC50 HepG2. The method in brief:
as §1

In test [2] the test system is MDA-MB-231-BCRP breast adenocarcinoma cells. Nature of the test: Resazurin reduction assay. Conditions: for IC50: MDA-MB-231/BCRP, 72 h. The method in brief:
as §1

For test [3], the system named is U87MG.ΔEGFR glioblastoma cells. Nature of the test: Resazurin reduction assay. The note with it: for IC50: 72 h; for Degree of resistance: ratio IC50 U87MG.ΔEGFR / IC50 U87MG. The method in brief:
as §1

For test [4], the system named is MDA-MB-231-pcDNA breast adenocarcinoma cells. The test is described as follows: Resazurin reduction assay. The note with it: 72 h. The procedure, abridged: as §1
For test [5], the system named is HCT116 (p53-/-) colon adenocarcinoma cells. Nature of the test: Resazurin reduction assay. Conditions: for IC50: Homo sapiens, HCT-116, 72 h; for Degree of resistance: ratio IC50 HCT116 (p53-/-) / IC50 HCT116 (p53+/+). The method in brief: as §1
For test [6], the system named is CEM/ADR5000 leukemia cells (P-glycoprotein-overexpressing). Nature of the test: Resazurin reduction assay. Conditions: for IC50: Homo sapiens, ADR5000, 72 h; for Degree of resistance: ratio IC50 CEM/ADR5000 / IC50 CCRF-CEM. The procedure, abridged: as §1
Test [7] concerns HCT116 (p53+/+) colon cancer cells. Nature of the test: Resazurin reduction assay. The note with it: Homo sapiens, HCT-116, 72 h. The procedure, abridged: as §1
Test [8] deals with CCRF-CEM cells. The test is described as follows: Cell cycle distribution by flow cytometry. Conditions: 24 h treatment. The method in brief: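 CCRF-CEM cells (1×10^6) were treated for 24 h under standard culture conditions with various concentrations of test sample, or with DMSO (0.1% final) as control. Cell-cycle phases were read by flow cytometry from propidium iodide fluorescence of individual nuclei. At least three independent experiments, each with three repetitions.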

Test [9] has as its system CCRF-CEM cells. Nature of the test: Flow cytometric analysis of ROS production. Conditions: 24 h, 50 μM, non-treated cells 0.6%. (In general: A flow cytometer gives signals particle by particle.)

Regarding `COc1cc(-c2cc(=O)c3c(O)cc(O[C@@H]4O[C@H](CO)[C@@H](O)[C@H](O)[C@H]4O)cc3o2)ccc1O` [Compound 3, chrysoeriol-7-O-β-D-glucopyranoside], the half-maximal inhibitory concentration (IC50) – broadly, the point on the concentration scale where inhibition reaches its midpoint – in the test on CCRF-CEM leukemia cells is 20.8 ± 1.76 µM; with U87MG glioblastoma cells, 24.9 ± 2.19 µM; in test [1] it was 34.2 ± 2.86 µM; in the test on normal AML12 hepatocytes, more than 100 µM; in test [2], more than 100 µM; in test [3], 21.1 ± 0.92 µM. The concentration for half-maximal inhibition (IC50) in test [4] is more than 100 µM; in test [5] it was 28.4 ± 1.72 µM; in test [6], 18.7 ± 1.25 µM; in test [7], 30.7 ± 4.04 µM. For the same compound, the Selectivity index in the test on normal AML12 hepatocytes is more than 2.92. In test [6], the Degree of resistance came to 0.90.

Consider `O=c1cc(-c2ccc(O)cc2)oc2cc(O[C@@H]3O[C@H](CO)[C@@H](O)[C@H](O)[C@H]3O)cc(O)c12` [Compound 4, Apigenin-7-O-β-D-glucopyranoside], for which the IC50 in the test on CCRF-CEM leukemia cells was 10.4 ± 1.17 µM; in the test with U87MG glioblastoma cells, more than 100 µM; in test [1], more than 100 µM; with normal AML12 hepatocytes, more than 100 µM; in test [2] it was more than 100 µM; in test [3] it was more than 100 µM. The IC50 in test [4], in test [5], in [6] and in test [7] was more than 100 µM each time. Also, the Degree of resistance in test [6] is on record as more than 9.62.

Consider `O=c1cc(-c2ccc(O)c(O)c2)oc2cc(O)cc(O)c12` [Compound 6, luteolin], for which the IC50 was 11 ± 0.97 µM with CCRF-CEM leukemia cells; 22.7 ± 2.2 µM in the test on U87MG glioblastoma cells; 29 ± 1.77 µM in test [1]; more than 100 µM with normal AML12 hepatocytes; more than 100 µM in test [2]; 18.9 ± 1.06 µM in test [3]. In addition, the IC50 is more than 100 µM in test [4], 30.4 ± 2.55 µM in [5], 27 ± 1.29 µM in [6] and 28.3 ± 1.07 µM in [7]. Also, in the test with normal AML12 hepatocytes, the Selectivity index is more than 3.45. Also, the Degree of resistance was found to be 0.83 in test [3], 1.07 in test [5] and 2.46 in [6].

For `COc1cccc2c1C(=O)c1c(O)c3c(c(O)c1C2=O)C[C@@](O)(C(=O)CO)C[C@@H]3O[C@H]1C[C@H](N)[C@H](O)[C@H](C)O1` [Doxorubicin, reference compound], the “cell cycle arrest phase” value with CCRF-CEM cells [8] is “S and G2/M phase arrest”. Further, the IC50 in the test on CCRF-CEM leukemia cells stood at 0.02 µM; in the test on U87MG glioblastoma cells it was 0.26 ± 0.03 µM; in test [1], 4.56 ± 0.48 µM; with normal AML12 hepatocytes, 52.9 ± 4.09 µM; in test [2], 0.79 ± 0.08 µM; in test [3], 0.98 ± 0.07 µM. The values for the IC50 in test [4] and in test [5] were 0.13 ± 0.01 µM and 1.78 ± 0.08 µM, respectively. Moreover, the Degree of resistance in test [2] (ratio IC50 MDA-MB-231-BCRP / IC50 MDA-MB-231-pcDNA) worked out at 6.14; in [3], 3.79; in test [5], 3.73.

`OO` [H2O2, Hydrogen peroxide] yielded an ROS levels with CCRF-CEM cells [9] of 94.30%.

Values taken from PMC7609460 (Heliyon, 2020).
